Compounds with a hit are over-represented: about 1.4% of the library has one in this group of screens.
APJ ag: APJ receptor agonism; P35414; CHO-K1 APJ PathHunter beta-arrestin, luminescence; 0% DMSO wells, 100% apelin; activation, % at 20 µM; 0.11% of 330,000 active; AID 2520;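 active = activation more than six SD over the plate average, tested at 20 µM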;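 also: 0% = DMSO alone and 100% = apelin-13 at 10 nM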
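Assay system: CHO-K1 APJ beta-arrestin complementation cell line / Compound: single test compound dose, 20 µM final, 1% DMSO / Times: overnight seeding, 90 min compound at 25 °C, 1 h detection / Technique: beta-gal luminescence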
CXCR6 block: inhibitors of human CXCR6 receptor. O00574. CHO-K1 PathHunter CXCR6 beta-arrestin, luminescence. inhibition, % at 20 µM. 0.36% of 360,000 active. AID 602244; in the data active = inhibition above about 34%, passing the limit was not always enough;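 also: antagonist mode with CXCL16 agonist at 10 nM final; 0% = 10 nM CXCL16 with DMSO and 100% = unstimulated wells without agonist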
APJ antag: blocks the human apelin receptor APJ | 0.32% of 330,000 active | inhibition, % at 20 µM | P35414 | AID 2521 | CHO-K1 APJ beta-arrestin complementation, luminescence;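 active = inhibition above about 40% at 20 µM, limit read from the data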;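 also: cells challenged with 10 nM apelin-13 agonist together with compound; plate controls were apelin-13 plus DMSO wells for no effect and DMSO wells lacking apelin-13 for full effect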
CCR6 antagonist: blocks CCL20-driven beta-arrestin recruitment at human CCR6. 0.49% of 340,000 active. CHO-K1 CCR6 PathHunter beta-arrestin, luminescence, CCL20-stimulated. P51684. inhibition, % at 20 µM;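 active = compounds whose inhibition of the agonist-driven luminescence signal at 20 µM reaches about 50%, limit read from the data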;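 also: cells stimulated with CCL20 at 14 nM final; plate controls were DMSO with CCL20 for no effect and DMSO without agonist for full effect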
Target sequence (P51684 whole entry, looked up): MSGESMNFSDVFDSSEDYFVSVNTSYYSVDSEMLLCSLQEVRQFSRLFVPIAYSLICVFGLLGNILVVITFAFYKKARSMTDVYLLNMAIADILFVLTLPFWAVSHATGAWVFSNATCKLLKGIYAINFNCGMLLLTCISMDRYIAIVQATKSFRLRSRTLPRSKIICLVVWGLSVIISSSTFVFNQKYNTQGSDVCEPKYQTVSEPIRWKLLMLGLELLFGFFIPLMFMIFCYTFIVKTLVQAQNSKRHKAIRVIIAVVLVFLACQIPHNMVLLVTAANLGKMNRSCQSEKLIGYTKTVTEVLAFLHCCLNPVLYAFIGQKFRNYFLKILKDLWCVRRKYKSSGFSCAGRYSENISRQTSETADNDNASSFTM
A3G deaminase: blocks human APOBEC3G single-stranded DNA deamination | Q9HC16 | recombinant A3G, ssDNA deamination FAM/TAMRA fluorescence | inhibition, % at 20 µM | 0.28% of 330,000 active | AID 493012;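 active = inhibition of at least 40% at 20 µM, with no more than 30% in the related APOBEC3A deaminase screen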;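 also: plate controls were DMSO wells with A3G for no effect and wells lacking A3G enzyme for full effect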
A3A deaminase: blocks human APOBEC3A ssDNA deamination; P31941; recombinant A3A, FAM/TAMRA ssDNA deamination fluorescence; inhibition, % at 20 µM; 0.41% of 330,000 active;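 active = at least 40% inhibition at 20 µM here, with at most 30% in a related deaminase screen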;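 also: plate controls were A3A with DMSO for no effect and wells lacking A3A enzyme for full effect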
Target sequence (P31941 whole entry, looked up): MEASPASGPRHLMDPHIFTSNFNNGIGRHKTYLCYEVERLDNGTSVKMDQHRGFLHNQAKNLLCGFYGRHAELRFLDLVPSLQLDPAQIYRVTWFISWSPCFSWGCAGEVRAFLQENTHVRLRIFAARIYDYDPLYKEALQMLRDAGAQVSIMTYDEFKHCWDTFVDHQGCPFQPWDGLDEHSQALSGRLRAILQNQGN
APOBEC3A confirm: confirmation of human APOBEC3A DNA deaminase inhibitors. shares compounds with A3A deaminase. recombinant A3A, ssDNA deaminase UDG fluorescence assay. inhibition, % at 20 µM. 63% of 1,400 active;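 active = inhibition reaching a set limit, 80% of the first screen's cutoff, at 20 µM in any replicate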;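 also: plate controls were DMSO wells with A3A for no effect and wells lacking A3A enzyme for full effect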
UDG A3A counter: UDG inhibition in APOBEC3A counter-screen; shares compounds with A3A deaminase; UDG counterscreen, FAM/TAMRA uracil oligo fluorescence; inhibition, % at 20 µM; 1,000 tested, under 10 active; AID 504714; call rule not given here
Starred values were filed as active, the others as inactive; ! = not confirmed by another sample.

CSc1nc2sc3c(c2c(=O)n1C1CCCCC1)CCN(C)C3 was read as APJ ag 5, CXCR6 block -1, APJ antag 1, CCR6 antagonist -6, A3G deaminase 19, A3A deaminase 47* and APOBEC3A confirm 20.
CCc1nc2ccc(C(=O)NCc3ccc4c(c3)OCO4)cn2c1N(C)CCC(C)C was read as CXCR6 block 20.
Cc1ccc(Nc2nc3ccccc3n3nnnc23)cc1 was read as APJ ag -3, CXCR6 block -9, APJ antag -26, CCR6 antagonist 11, A3G deaminase 3, A3A deaminase 46* and APOBEC3A confirm 1.
Screening CN(C)c1ccc(/C=C/c2cc[n+](C)cc2)cc1 returned APJ ag -1, CXCR6 block 14, APJ antag 6, CCR6 antagonist 8, A3G deaminase 11 and A3A deaminase 39.
For O=C(CSc1n[nH]c(-c2ccncc2)n1)Nc1ccc(Cl)c(Cl)c1 the results were APJ ag -2, CXCR6 block 7, APJ antag 4, CCR6 antagonist 6, A3G deaminase 15, A3A deaminase 59*, APOBEC3A confirm 48* and UDG A3A counter 6.
CN(C)C(=O)c1cccc(-c2cnc3cccnn23)c1 was read as CXCR6 block 5.
CCN(CC)C(=O)c1ncn(C)c1C(=O)N(CC)CC was read as APJ ag -3, CXCR6 block -2, APJ antag 6, CCR6 antagonist 10, A3G deaminase 28, A3A deaminase 51*, APOBEC3A confirm 64* and UDG A3A counter -3.
Screening COc1cc(Cl)c(C)cc1NC(=O)CSc1sc2c(O)cc(=O)[nH]c2c1C#N returned APJ ag -1, CXCR6 block -8, APJ antag -3, CCR6 antagonist 4, A3G deaminase 26, A3A deaminase 69*, APOBEC3A confirm 18* and UDG A3A counter 1.
`COc1ccc2c(C)cc(N3CCN(Cc4ccccc4)CC3)nc2c1` gave APJ ag -3, CXCR6 block -3, APJ antag -10, CCR6 antagonist 10, A3G deaminase 4, A3A deaminase 41* and APOBEC3A confirm 25.
For COc1ccc(NC2=CC(c3ccc(OC)c(OC)c3)N(c3ccc(OC)cc3)C2=O)cc1 (stereo unspecified) the results were APJ ag -3, CXCR6 block -4, APJ antag 1, CCR6 antagonist 11, A3G deaminase -7 and A3A deaminase -5.
`Cc1cc(C)c(C#N)c(SCC(=O)N(CCC#N)c2ccc3c(c2)OCCO3)n1` gave APJ ag 2, CXCR6 block -9, APJ antag 16, CCR6 antagonist 6, A3G deaminase -11 and A3A deaminase -3.
`COc1cc(OC)c2ccc(=O)oc2c1C(CCN1CCCC1)c1ccc2c(c1)OCO2` (stereo unspecified) gave APJ ag -5, CXCR6 block 6, APJ antag 0, CCR6 antagonist 1, A3G deaminase 20, A3A deaminase 64* and APOBEC3A confirm -1.
O=S(=O)(Nc1ccc(Br)cc1)c1cccc(NC(=S)NCCN2CCOCC2)c1 was read as APJ ag 1, CXCR6 block 0, APJ antag 0, CCR6 antagonist 5, A3G deaminase -6 and A3A deaminase -4.
For CCCCCCCC[n+]1cccc2c3ccccc3ccc21 the results were APJ ag -2, CXCR6 block -1, APJ antag 1, CCR6 antagonist 7, A3G deaminase 20, A3A deaminase 57*, APOBEC3A confirm 75* and UDG A3A counter 4.
For CCCCn1c(N)c(N(CCOC)C(=O)CCCn2c(=O)oc3ccccc32)c(=O)[nH]c1=O the results were CXCR6 block -6 and CCR6 antagonist 6.
Screening COc1ccc(N(CC(=O)N2CCc3ccccc3C2)S(C)(=O)=O)cc1Cl returned APJ ag -2, CXCR6 block -3, APJ antag 8, CCR6 antagonist 13, A3G deaminase 6, A3A deaminase 47* and APOBEC3A confirm 12.
Screening CCN(CC)C(=O)Cn1cnc2sc(C(=O)N3CCN(Cc4ccc5c(c4)OCO5)CC3)c(C)c2c1=O returned APJ ag 0, CXCR6 block -2, APJ antag 4, CCR6 antagonist -11, A3G deaminase 2 and A3A deaminase 2.
Screening COc1ccccc1/C=C/C=N/n1c(-c2n[nH]c3c2CCC3)n[nH]c1=S returned APJ ag -6, CXCR6 block 12, APJ antag 8, CCR6 antagonist 17, A3G deaminase 22 and A3A deaminase -8.
`COCCNC(=O)C1(C)CCCN(C(=O)c2cccc(C(F)(F)F)c2)C1` (stereo unspecified) gave CXCR6 block 0.
Screening CCCNC(=O)c1cc(C2CCCCN2C(=O)c2cc(OC)c(C)c(OC)c2)on1 (stereo unspecified) returned CXCR6 block 1.
`COC(=O)c1[nH]c2ccc(Cl)cc2c1NC(=O)CN1CCc2cc(OC)c(OC)cc2C1` gave APJ ag 0, CXCR6 block -7, APJ antag 7, CCR6 antagonist -24, A3G deaminase 9, A3A deaminase 41*, APOBEC3A confirm 60* and UDG A3A counter -3.
Screening Cc1ccc(C(OCC(C)(C)C[N+](C)(C)C)c2ccccc2)cc1 (stereo unspecified) returned APJ ag -1, CXCR6 block -4, APJ antag -7, CCR6 antagonist 2, A3G deaminase 26, A3A deaminase 65*, APOBEC3A confirm 76* and UDG A3A counter -1.
O=C1/C(=C/c2ccco2)SC(=S)N1CC1CCCO1 (stereo unspecified) was read as APJ ag 0, CXCR6 block -3, APJ antag 5, CCR6 antagonist 11, A3G deaminase 19, A3A deaminase 56*, APOBEC3A confirm 26* and UDG A3A counter 3.
OC(COc1ccc(Cl)cc1)CN1CCCCC1 (stereo unspecified) was read as APJ ag -1, CXCR6 block -2, APJ antag 1, CCR6 antagonist 8, A3G deaminase 5 and A3A deaminase 1.
Screening COc1ccc(/C=C/c2cccc[n+]2C)c(O)c1 returned APJ ag 3, CXCR6 block -5, APJ antag -11, CCR6 antagonist 14, A3G deaminase 36 and A3A deaminase 37.

Screening results: PubChem, Sanford-Burnham Center for Chemical Genomics
